Test results reported in ChEMBL document CHEMBL1129624, “10-substituted 11-oxygenated (R)-aporphines: synthesis, pharmacology, and modeling of 5-HT1A receptor interactions” (J Med Chem, 1996).

What was measured:
[1] = target: T1, 5-hydroxytryptamine receptor 1A (Rattus norvegicus, UniProt P19327); test: In vitro affinity at 5-hydroxytryptamine 1A receptor of rat hippocampus by [3H]8-OH-DPAT displacement.; type: tissue-based
T1 sequence (P19327 whole entry): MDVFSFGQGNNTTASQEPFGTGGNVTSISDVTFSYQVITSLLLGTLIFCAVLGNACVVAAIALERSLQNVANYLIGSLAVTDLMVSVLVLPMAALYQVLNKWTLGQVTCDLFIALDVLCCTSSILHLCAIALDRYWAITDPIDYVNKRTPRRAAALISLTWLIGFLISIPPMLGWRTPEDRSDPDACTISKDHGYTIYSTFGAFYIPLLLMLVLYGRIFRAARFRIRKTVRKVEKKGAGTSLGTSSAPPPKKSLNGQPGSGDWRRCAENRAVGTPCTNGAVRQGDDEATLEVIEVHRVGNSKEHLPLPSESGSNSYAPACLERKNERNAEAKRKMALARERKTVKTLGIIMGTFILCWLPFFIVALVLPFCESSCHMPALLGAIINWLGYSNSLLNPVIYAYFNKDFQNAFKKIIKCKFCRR
In short: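 Incubation in 50 mM Tris–HCl pH 7.4 containing 2.0 mM CaCl2, 1.0 mM MgCl2, 1.0 mM MnCl2 and 5.7 mM ascorbic acid, 45 min at 37 °C. Nonspecific binding defined with 100 μM 5-HT·HCl. Otherwise run as in an earlier report.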

[2] = target: T2, D(1A) dopamine receptor (Rattus norvegicus, UniProt P18901); test: In vitro affinity at Dopamine receptor D1 of rat striatum by [3H]SCH-23390 displacement.; type: tissue-based
[3] = target: T3, D(2) dopamine receptor (Homo sapiens, UniProt P14416); test: In vitro affinity at human cloned Dopamine receptor D2A by [3H]-raclopride displacement.
[4] = test system: Rattus norvegicus; test: In vivo effect on 5-hydroxytryptophan (5-HTP) accumulation following decarboxylase inhibition was investigated on striatum of reserpine-pretreated rats.; type: functional
In short: (§1)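 Rats pretreated with reserpine (5 mg/kg sc) 18–20 h before. Single sc doses of test agent in saline, sometimes with a few drops of glacial HOAc. Decarboxylase then blocked with NSD1015 (117 mg/kg sc). DOPA and 5-HTP measured in dissected brain regions by HPLC with electrochemical detection. Values given as percent of saline controls, n = 2–4. Statistics by one-way ANOVA with Fisher's PLSD.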

[5] = test system: Rattus norvegicus; test: In vivo effect on 5-hydroxytryptophan (5-HTP) accumulation following decarboxylase inhibition was tested on limbic forebrain of reserpine-pretreated rats.; type: functional, Limbic system; in short: as §1
[6] = test system: Rattus norvegicus; test: In vivo effects of single doses on dihydroxyphenylalanine (DOPA) accumulation following decarboxylase inhibition was investigated on limbic forebrain of reserpine-pretreated rats.; type: functional, Limbic system; in short: as §1
[7] = test system: Rattus norvegicus; test: In vivo effects on 5-hydroxytryptophan (5-HTP) accumulation following decarboxylase inhibition was tested on cortex of reserpine-pretreated rats.; type: functional; in short: as §1
[8] = test system: Rattus norvegicus; test: In vivo effects on dihydroxyphenylalanine (DOPA) accumulation following decarboxylase inhibition was tested on cortex of reserpine-pretreated rats; type: functional; in short: as §1
[9] = test system: Rattus norvegicus; test: In vivo effects on dihydroxyphenylalanine (DOPA) accumulation following decarboxylase inhibition was tested on striatum of reserpine-pretreated rats.; type: functional; in short: as §1
[10] = target: T3, D(2) dopamine receptor; test: In vitro affinity at human cloned Dopamine receptor D2A by [3H]raclopride displacement.
[11] = target: T2, D(1A) dopamine receptor; test: In vitro affinity at Dopamine receptor D1 of rat striatum by [3H]SCH-23,390 displacement.; type: tissue-based
[12] = test system: Rattus norvegicus; test: In vivo effect on dihydroxyphenylalanine (DOPA) accumulation following decarboxylase inhibition was tested on cortex of reserpine-pretreated rats; type: functional; in short: as §1
[13] = test system: Rattus norvegicus; test: In vivo effect on dihydroxyphenylalanine (DOPA) accumulation following decarboxylase inhibition was tested on striatum of reserpine-pretreated rats.; type: functional; in short: as §1

T2 sequence (P18901 whole entry): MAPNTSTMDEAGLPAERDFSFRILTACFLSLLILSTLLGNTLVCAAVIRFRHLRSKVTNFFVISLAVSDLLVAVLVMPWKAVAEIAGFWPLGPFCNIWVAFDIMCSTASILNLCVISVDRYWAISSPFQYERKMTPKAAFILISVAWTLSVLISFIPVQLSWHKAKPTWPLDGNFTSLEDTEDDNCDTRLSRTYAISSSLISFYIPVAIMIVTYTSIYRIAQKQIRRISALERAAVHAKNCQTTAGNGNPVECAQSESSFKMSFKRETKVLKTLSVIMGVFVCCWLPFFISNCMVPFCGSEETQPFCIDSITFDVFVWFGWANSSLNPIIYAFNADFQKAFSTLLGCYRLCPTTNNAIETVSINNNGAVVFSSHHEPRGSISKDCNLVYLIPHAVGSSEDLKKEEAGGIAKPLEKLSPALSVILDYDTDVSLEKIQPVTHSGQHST
T3 sequence (P14416 whole entry): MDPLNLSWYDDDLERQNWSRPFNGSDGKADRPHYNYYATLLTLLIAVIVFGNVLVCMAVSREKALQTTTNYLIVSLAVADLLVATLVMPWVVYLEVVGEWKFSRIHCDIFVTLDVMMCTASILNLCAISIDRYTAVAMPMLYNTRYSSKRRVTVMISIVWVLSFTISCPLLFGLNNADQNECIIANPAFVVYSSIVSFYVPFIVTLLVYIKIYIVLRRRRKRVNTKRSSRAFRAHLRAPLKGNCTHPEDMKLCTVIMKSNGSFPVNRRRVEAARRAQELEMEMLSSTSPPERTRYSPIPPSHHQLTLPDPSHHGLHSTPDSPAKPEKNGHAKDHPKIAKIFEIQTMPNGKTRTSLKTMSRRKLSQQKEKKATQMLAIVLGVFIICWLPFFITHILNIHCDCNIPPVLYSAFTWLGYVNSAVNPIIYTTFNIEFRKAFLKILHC

| SMILES | Ki [1] | Ki [2] | Ki [3] | further results |
| --- | --- | --- | --- | --- |
| CCc1ccc2c(c1O)-c1cccc3c1[C@@H](C2)N(C)CC3 | 0.0092 µM | 0.782 µM | 2.05 µM | – |
| Cc1ccc2c(c1O)-c1cccc3c1[C@@H](C2)NCC3 | 0.0032 µM | 23.8 µM | > 10 µM | Accumulation [4]: 47; Accumulation [5]: 37; Accumulation [6]: 85; Accumulation [7]: 40; Accumulation [8]: 93; Accumulation [9]: 78 |
| COc1c(C)ccc2c1-c1cccc3c1[C@@H](C2)NCC3 | 0.0126 µM | – | – | Ki [10]: 4.71 µM; Ki [11]: > 5 µM |
| CCCN1CCc2cccc3c2[C@H]1Cc1ccc(C)c(OC)c1-3 | 0.0108 µM | > 2 µM | 0.238 µM | – |
| COc1c(-c2ccco2)ccc2c1-c1cccc3c1[C@@H](C2)N(C)CC3 | 0.995 µM | – | – | Ki [10]: 0.582 µM; Ki [11]: 14 µM |
| COc1c(C)ccc2c1-c1cccc3c1[C@@H](C2)N(Cc1ccccc1)CC3 | – | – | – | Ki [10]: > 5 µM; Ki [11]: > 5 µM |
| CN1CCc2cccc3c2[C@H]1Cc1ccc(-c2ccccc2)c(O)c1-3 | 1.09 µM | 9.4 µM | > 1 µM | – |
| CCCN1CCc2cccc3c2[C@H]1Cc1ccc(C)c(O)c1-3 | 0.0123 µM | > 2 µM | 0.249 µM | Accumulation [4]: 104; Accumulation [5]: 104; Accumulation [6]: 81; Accumulation [7]: 102; Accumulation [8]: 116; Accumulation [9]: 72 |
| CCCN1CCc2cccc3c2[C@H]1Cc1ccc(OS(=O)(=O)C(F)(F)F)c(OC)c1-3 | 3.3 µM | > 2 µM | 0.403 µM | – |
| COc1c(C(C)=O)ccc2c1-c1cccc3c1[C@@H](C2)N(C)CC3 | 0.15 µM | – | – | Ki [10]: 2.98 µM; Ki [11]: 4.82 µM |
| CC(=O)c1ccc2c(c1O)-c1cccc3c1[C@@H](C2)N(C)CC3 | – | 4.62 µM | 2.76 µM | – |
| CCc1ccc2c(c1OC)-c1cccc3c1[C@@H](C2)N(C)CC3 | 0.0175 µM | 1.03 µM | 0.411 µM | – |
| C=Cc1ccc2c(c1OC)-c1cccc3c1[C@@H](C2)N(C)CC3 | 0.108 µM | – | – | Ki [10]: 1.75 µM; Ki [11]: 1.44 µM |
| COc1c(C)ccc2c1-c1cccc3c1[C@@H](C2)N(C)CC3 | 0.0075 µM | 0.393 µM | 0.248 µM | – |
| COc1c(C)ccc2c1-c1cccc3c1[C@@H](C2)N(C(C)C)CC3 | 0.64 µM | > 5 µM | > 1 µM | – |
| Cc1ccc2c(c1O)-c1cccc3c1[C@@H](C2)N(Cc1ccccc1)CC3 | 0.772 µM | > 5 µM | > 1 µM | – |
| COc1c(OS(=O)(=O)C(F)(F)F)ccc2c1-c1cccc3c1[C@@H](C2)N(C)CC3 | 1.62 µM | > 2 µM | 1.04 µM | – |
| Cc1ccc2c(c1O)-c1cccc3c1[C@@H](C2)N(C(C)C)CC3 | 0.241 µM | > 10 µM | > 1 µM | – |
| Cc1ccc2c(c1O)-c1cccc3c1[C@@H](C2)N(C)CC3 | – | – | – | Accumulation [4]: 70; Accumulation [5]: 58; Accumulation [12]: 100; Accumulation [13]: 90; Accumulation [6]: 84; Accumulation [7]: 72 |
